Experimental data reported in ChEMBL document CHEMBL1125570 (J Med Chem, 1992).

Tests used:
[1] = target: T1, 5-hydroxytryptamine receptor 2C (Rattus norvegicus, UniProt P08909); test: Binding affinity against 5-hydroxytryptamine 1C receptor in rat using [3H]mesulergine as radioligand
T1 sequence (P08909 whole entry): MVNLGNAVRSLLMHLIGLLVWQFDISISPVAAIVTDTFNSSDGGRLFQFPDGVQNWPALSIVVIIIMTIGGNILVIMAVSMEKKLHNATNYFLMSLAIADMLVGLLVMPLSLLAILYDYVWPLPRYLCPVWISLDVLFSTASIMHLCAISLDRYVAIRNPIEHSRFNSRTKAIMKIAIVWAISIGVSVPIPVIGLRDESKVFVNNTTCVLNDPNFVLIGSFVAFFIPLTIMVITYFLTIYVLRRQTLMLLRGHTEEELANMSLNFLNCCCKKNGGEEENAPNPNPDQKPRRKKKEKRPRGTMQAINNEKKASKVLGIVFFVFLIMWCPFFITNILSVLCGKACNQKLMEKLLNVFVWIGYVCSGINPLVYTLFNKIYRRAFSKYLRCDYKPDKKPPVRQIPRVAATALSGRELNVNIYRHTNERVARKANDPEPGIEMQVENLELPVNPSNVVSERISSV
In short: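 Rat frontal cortex homogenate (male Sprague-Dawley, 200–250 g), washed in 50 mM Tris·HCl, 0.5 mM EDTA, 10 mM MgCl2, pH 7.4, with 0.1% ascorbate and 10⁻⁵ M pargyline. 10 mg wet tissue, 1 nM [3H]mesulergine, 100 nM spiperone to block 5-HT2 sites, nonspecific binding with 1.0 μM mianserin. Incubated 15 min at 37 °C, triplicates, filtration. Ki from IC50 via Cheng–Prusoff.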

[2] = target: Serotonin 2 (5-HT2) receptor (Rattus norvegicus, UniProt P14842); test: Binding affinity against 5-hydroxytryptamine 2 receptor in rat using [3H]ketanserin as radioligand
In short: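 Male Sprague-Dawley rat (200–250 g) frontal cortex membranes in 50 mM Tris·HCl/0.5 mM EDTA/10 mM MgCl2, pH 7.4, plus 0.1% ascorbate and 10⁻⁵ M pargyline. Nonspecific binding defined by 1.0 μM cinanserin. Run in triplicate, 15 min at 37 °C, then filtration. Ki = IC50/(1 + D*/KD*).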

[3] = target: T2, Serotonin 2 (5-HT2) receptor (Rattus norvegicus, UniProt P30994+P08909+P14842); test: Inhibitory constant against 5-hydroxytryptamine 2 receptor; format: protein assay
In short: (§1)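 Male Sprague-Dawley rat (200–250 g) frontal cortex membranes in 50 mM Tris·HCl/0.5 mM EDTA/10 mM MgCl2, pH 7.4, plus 0.1% ascorbate and 10⁻⁵ M pargyline. […] Nonspecific binding defined by 1.0 μM cinanserin. Run in triplicate, 15 min at 37 °C, then filtration. Ki = IC50/(1 + D*/KD*).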

[4] = target: T3, Serotonin 2 (5-HT2) receptor (Rattus norvegicus) (UniProt P30994+P08909+P14842); test: Selectivity ratio for 5-HT1C compared to 5-HT2 receptors.; format: protein assay
In short: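 Ratio of 5-HT1C Ki over 5-HT2 Ki. Both come from rat frontal cortex competition assays run in triplicate for 15 min at 37 °C. The 5-HT1C assay used 1 nM [3H]mesulergine with 100 nM spiperone present. […] Ki values were derived from IC50 by Cheng–Prusoff.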

[5] = target: T2, Serotonin 2 (5-HT2) receptor; test: Inhibitory activity against 5-hydroxytryptamine 2 receptor; format: protein assay; in short: as §1
[6] = target: T1, 5-hydroxytryptamine receptor 2C; test: Binding affinity against 5-hydroxytryptamine 1C receptor
[7] = target: T2, Serotonin 2 (5-HT2) receptor; test: Binding affinity against 5-Hydroxy tryptamine 2 (5-hydroxytryptamine 2)receptor; format: protein assay
[8] = target: T3, Serotonin 2 (5-HT2) receptor (Rattus norvegicus); test: Selectivity for 5-HT1C and 5-HT2 receptors, ratio of Ki; format: protein assay
In short: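 Both come from rat frontal cortex competition assays run in triplicate for 15 min at 37 °C. The 5-HT1C assay used 1 nM [3H]mesulergine with 100 nM spiperone present. Ki values were derived from IC50 by Cheng–Prusoff.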

T3 sequence (P14842 whole entry, looked up, one chain of several): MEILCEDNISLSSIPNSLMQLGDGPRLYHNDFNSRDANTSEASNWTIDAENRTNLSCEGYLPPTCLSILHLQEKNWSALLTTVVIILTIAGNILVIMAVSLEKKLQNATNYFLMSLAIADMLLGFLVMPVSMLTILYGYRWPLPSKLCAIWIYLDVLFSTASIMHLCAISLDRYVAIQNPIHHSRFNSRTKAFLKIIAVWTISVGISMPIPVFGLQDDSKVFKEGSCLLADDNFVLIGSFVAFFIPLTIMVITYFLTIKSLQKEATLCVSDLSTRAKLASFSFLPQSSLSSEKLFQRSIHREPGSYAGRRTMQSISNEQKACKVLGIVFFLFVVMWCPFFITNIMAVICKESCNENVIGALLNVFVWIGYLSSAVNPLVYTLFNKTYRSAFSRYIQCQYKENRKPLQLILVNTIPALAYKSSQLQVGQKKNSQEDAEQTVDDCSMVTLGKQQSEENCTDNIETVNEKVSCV
T3 sequence (P30994 whole entry, looked up, one chain of several): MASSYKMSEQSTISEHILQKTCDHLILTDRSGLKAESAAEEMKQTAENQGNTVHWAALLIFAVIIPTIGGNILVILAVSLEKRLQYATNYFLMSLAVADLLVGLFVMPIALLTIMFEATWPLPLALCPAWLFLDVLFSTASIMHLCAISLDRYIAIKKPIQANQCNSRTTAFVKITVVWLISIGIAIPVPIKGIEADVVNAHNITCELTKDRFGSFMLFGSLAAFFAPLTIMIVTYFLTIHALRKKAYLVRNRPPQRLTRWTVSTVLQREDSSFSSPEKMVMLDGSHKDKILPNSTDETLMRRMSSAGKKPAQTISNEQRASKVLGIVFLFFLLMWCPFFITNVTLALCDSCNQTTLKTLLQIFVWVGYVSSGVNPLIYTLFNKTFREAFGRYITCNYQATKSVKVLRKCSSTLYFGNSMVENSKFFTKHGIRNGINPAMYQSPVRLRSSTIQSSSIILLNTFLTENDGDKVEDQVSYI

Row | Compound | Ki [1] | Ki [2] | Ratio [4] | further results
1 | CN1CCN(C(=O)c2ccccc2)CC1 | > 10000 nM | > 10000 nM | – | –
2 | OC(c1ccccc1)C1CCN(CCc2ccccc2)CC1 (configuration not stated) [GLEMANSERIN] | – | – | – | Ki [3]: 12.5 nM
3 | O=C(O)C(=O)O.O=c1[nH]c2ccccc2c(=O)n1CCN1CCC(C(O)c2ccccc2)CC1 (configuration not stated) | > 10000 nM | 655 nM | > 15 | –
4 | Cl.O=c1[nH]c2ccccc2c(=O)n1CCN1CCCCC1 | > 10000 nM | > 10000 nM | – | –
5 | c1ccc(CN2CCNCC2)cc1 | > 10000 nM | > 10000 nM | – | –
6 | O=C(O)C(=O)O.O=C(c1ccc(F)cc1)C1CCN(CCc2ccccc2)CC1 | 145 nM | 8.5 nM | 15 | –
7 | O=C(c1ccccc1)C1CCNCC1 | > 10000 nM | 3320 nM | > 3 | –
8 | O=C(O)/C=C\C(=O)O.O=C(c1ccccc1)C1CCN(CCn2c(=O)[nH]c3ccccc3c2=O)CC1 | 760 nM | 6.5 nM | 115 | –
9 | O=C(O)C(=O)O.O=C(c1ccc(F)cc1)C1CCN(CCCCCc2ccccc2)CC1 | 420 nM | 10 nM | 40 | –
10 | O=C1NCCN1CCN1CCN(C2CC(c3ccc(F)cc3)c3ccccc32)CC1 (configuration not stated) | – | – | – | IC50 [5]: 3.4 nM
11 | O=C(NCCN1CCC(C(=O)c2ccc(F)cc2)CC1)c1ccccc1.O=C(O)C(=O)O | 1610 nM | 16 nM | 100 | –
12 | Cl.O=C(CCCN1CCC(C(=O)c2ccc(F)cc2)CC1)c1ccccc1 | 350 nM | 6.5 nM | 50 | –
13 | CN(CCCc1ccccc1)CCn1c(=O)[nH]c2ccccc2c1=O.O=C(O)C(=O)O | 1390 nM | 640 nM | 2 | –
14 | O=C(c1ccccc1)N1CCNCC1 | > 10000 nM | > 10000 nM | – | –
15 | Cl.NCCn1c(=O)[nH]c2ccccc2c1=O | > 10000 nM | > 10000 nM | – | –
16 | O=C(c1ccc(F)cc1)C1CCN(CCn2c(=O)[nH]c3ccccc3c2=O)CC1 [KETANSERIN] | 50 nM | – | – | –
17 | CCN1CCC(C(=O)c2ccc(F)cc2)CC1 | 3160 nM | 260 nM | 12 | –
18 | CN1CCN(CCn2c(=O)[nH]c3ccccc3c2=O)CC1.Cl.Cl | > 10000 nM | > 10000 nM | – | –

Row | Compound | Ki [1] | Ki [2] | Ratio [4] | further results
19 | O=C(O)/C=C\C(=O)O.O=c1[nH]c2ccccc2c(=O)n1CCNCCCc1ccccc1 | > 10000 nM | 660 nM | > 10 | –
20 | CN1CCN(C(=O)c2ccc(F)cc2)CC1 | > 10000 nM | > 10000 nM | – | –
21 | CN(C)CCn1c(=O)[nH]c2ccccc2c1=O | > 10000 nM | > 10000 nM | – | –
22 | O=C(O)C(=O)O.O=C(c1ccc(F)cc1)C1CCN(CCCc2ccccc2)CC1 | 940 nM | 16 nM | 60 | –
23 | CCN1CCC(C(O)c2ccc(F)cc2)CC1.O=C(O)/C=C\C(=O)O (configuration not stated) | > 10000 nM | > 10000 nM | – | –
24 | c1ccc(CC2CCNCC2)cc1 | – | – | – | Ki [6]: > 10000 nM; Ki [7]: > 10000 nM
25 | O=C(O)C(=O)O.O=c1[nH]c2ccccc2c(=O)n1CCN1CCC(Cc2ccc(F)cc2)CC1 | 200 nM | 12 nM | 17 | –
26 | OC(c1ccccc1)C1CCN(CCc2ccc(F)cc2)CC1 (configuration not stated) | – | – | – | IC50 [5]: 0.9 nM
27 | CN1CCC(C(=O)c2ccc(F)cc2)CC1 | 1510 nM | 125 nM | 12 | –
28 | O=C(O)C(=O)O.O=C(c1ccc(F)cc1)C1CCN(Cc2ccccc2)CC1 | 3000 nM | 25 nM | 120 | –
29 | O=C(O)/C=C\C(=O)O.O=c1[nH]c2ccccc2c(=O)n1CCN1CCC(Cc2ccccc2)CC1 | 970 nM | 32 nM | 30 | –
30 | O=C(NCCN1CCC(C(=O)c2ccc(F)cc2)CC1)Nc1ccccc1.O=C(O)C(=O)O | 200 nM | 4.3 nM | 50 | –
31 | O=C(O)C(=O)O.O=C(c1ccc(F)cc1)C1CCN(CCCCc2ccccc2)CC1 | 620 nM | 5.3 nM | 120 | –
32 | CN1CCC(Cc2ccccc2)CC1.Cl | – | – | – | Ki [6]: > 10000 nM; Ki [7]: 3870 nM; Ki ratio [8]: > 2
33 | CN1CCN(C2CC(c3ccc(F)cc3)c3ccccc32)CC1 (single isomer, unassigned; (+)) | – | – | – | IC50 [5]: 4.9 nM
34 | O=C(c1ccc(F)cc1)C1CCNCC1 | 1100 nM | 430 nM | 2 | –
35 | O=C(O)/C=C\C(=O)O.O=c1[nH]c2ccccc2c(=O)n1CCNCCCCc1ccccc1 | > 10000 nM | 180 nM | > 50 | –
36 | CN1CCN(Cc2ccc(F)cc2)CC1.Cl.Cl | > 10000 nM | > 10000 nM | – | –
